Activity calls are given as the source filed them. The rule behind the calls is not given here.
Columns and labels:
L1210 [1] = assay: Antileukemic activity against mouse L1210 cells allografted in BDF1 mouse assessed as increase in life span of host at 27.8 umol/kg, po qd for 4 days relative to control; type: functional; settings: 96 h
L1210 [2] = assay: Antileukemic activity against mouse L1210 cells allografted in BDF1 mouse assessed as increase in life span of host at 13.8 umol/kg, sc qd for 5 days relative to control; type: functional; settings: 120 h
L1210 [3] = assay: Antileukemic activity against mouse L1210 cells allografted in BDF1 mouse assessed as increase in life span of host at 5.56 umol/kg, ip qd for 5 days relative to control; type: functional; settings: 120 h
Outline: (§1)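 BDF1 mice, 5 weeks old, were inoculated ip with 5×10^5 L1210 cells; test groups had 4 males and 4 females, controls 5 males and 5 females. Dosing was ip, five times over the 5 days after inoculation, as a suspension in vehicle for the insoluble compounds. Read-out was increase in life span over controls.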

L1210 [4] = assay: Antileukemic activity against mouse L1210 cells allografted in BDF1 mouse assessed as increase in life span of host at 5.56 umol/kg, sc qd for 5 days relative to control; type: functional; settings: 120 h
L1210 [5] = assay: Antileukemic activity against mouse L1210 cells allografted in BDF1 mouse assessed as increase in life span of host at 5.56 umol/kg, po qd for 4 days relative to control; type: functional; settings: 96 h
L1210 [6] = assay: Antileukemic activity against mouse L1210 cells allografted in BDF1 mouse assessed as increase in life span of host at 5.56 umol/kg, ip relative to control; type: functional
Outline: as §1, with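 “A single ip dose” for “Dosing”, “given on” for “ip, five times over”, “day” for “5 days”, “controls, with survivors past 30 days counted as 30 days.” for “controls.”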

L1210 [7] = assay: Antileukemic activity against mouse L1210 cells allografted in BDF1 mouse assessed as increase in life span of host at 27.8 umol/kg, sc qd for 5 days relative to control; type: functional; settings: 120 h
L1210 [8] = assay: Antileukemic activity against mouse L1210 cells allografted in BDF1 mouse assessed as increase in life span of host at 139 umol/kg, ip relative to control; type: functional
Outline: (§2)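 BDF1 mice, 5 weeks old, were inoculated ip with 5×10^5 L1210 cells in 0.1 ml saline. Test groups were 4 male and 4 female mice; controls were 5 male and 5 female. Insoluble compounds were suspended in vehicle. Dosing was ip, either once on the day after inoculation or daily for 5 days. Read-out was increase in life span over controls. Mice alive beyond 30 days were counted as 30 days and scored as survivors.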

L1210 [9] = assay: Antileukemic activity against mouse L1210 cells allografted in BDF1 mouse assessed as increase in life span of host at 27.8 umol/kg, ip relative to control; type: functional
Outline: as §1, with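 “A single ip dose” for “Dosing”, “given on” for “ip, five times over”, “day” for “5 days”, “controls, with survivors past 30 days counted as 30 days.” for “controls.”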

L1210 [10] = assay: Antileukemic activity against mouse L1210 cells allografted in BDF1 mouse assessed as increase in life span of host at 5.21 umol/kg, ip relative to control; type: functional
Outline: as §1, with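 “A single ip dose” for “Dosing”, “given on” for “ip, five times over”, “day” for “5 days”, “controls, with survivors past 30 days counted as 30 days.” for “controls.”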

L1210 [11] = assay: Antileukemic activity against mouse L1210 cells allografted in BDF1 mouse assessed as increase in life span of host at 1.11 umol/kg, ip qd for 5 days relative to control; type: functional; settings: 120 h; outline: as §2
L1210 [12] = assay: Antileukemic activity against mouse L1210 cells allografted in BDF1 mouse assessed as increase in life span of host at 13.8 umol/kg, po qd for 4 days relative to control; type: functional; settings: 96 h
L1210 [13] = assay: Antileukemic activity against mouse L1210 cells allografted in BDF1 mouse assessed as increase in life span of host at 1.11 umol/kg, sc qd for 5 days relative to control; type: functional; settings: 120 h
L1210 [14] = assay: Antileukemic activity against mouse L1210 cells allografted in BDF1 mouse assessed as increase in life span of host at 13.8 umol/kg, ip qd for 5 days relative to control; type: functional; settings: 120 h; outline: as §2
Mus musculus = species on record: Mus musculus; assay: Toxicity in mouse L1210 cells allografted BDF1 mouse; type: organism-based
[15] = Solubility of the compound; type: physicochemical
L1210 [16] = assay: Antileukemic activity against mouse L1210 cells allografted in BDF1 mouse assessed as increase in life span of host at 27.8 umol/kg, ip qd for 5 days relative to control; type: functional; settings: 120 h; outline: as §1
L1210 [17] = assay: Antileukemic activity against mouse L1210 cells allografted in BDF1 mouse assessed as increase in life span of host at 69.4 umol/kg, ip relative to control; type: functional
Outline: as §1, with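 “A single ip dose” for “Dosing”, “given on” for “ip, five times over”, “day” for “5 days”, “controls, with survivors past 30 days counted as 30 days.” for “controls.”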

L1210 [18] = assay: Antileukemic activity against mouse L1210 cells allografted in BDF1 mouse assessed as increase in life span of host at 278 umol/kg, ip relative to control; type: functional
Outline: as §1, with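 “A single ip dose” for “Dosing”, “given on” for “ip, five times over”, “day” for “5 days”, “controls, with survivors past 30 days counted as 30 days.” for “controls.”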

L1210 [19] = assay: Antileukemic activity against mouse L1210 cells allografted in BDF1 mouse assessed as increase in life span of host at 25 umol/kg, po qd for 4 days relative to control; type: functional; settings: 96 h
L1210 [20] = assay: Antileukemic activity against mouse L1210 cells allografted in BDF1 mouse assessed as increase in life span of host at 1 umol/kg, sc qd for 5 days relative to control; type: functional; settings: 120 h
L1210 [21] = assay: Antileukemic activity against mouse L1210 cells allografted in BDF1 mouse assessed as increase in life span of host at 1 umol/kg, ip qd for 5 days relative to control; type: functional; settings: 120 h; outline: as §2
L1210 [22] = assay: Antileukemic activity against mouse L1210 cells allografted in BDF1 mouse assessed as increase in life span of host at 12.5 umol/kg, ip qd for 5 days relative to control; type: functional; settings: 120 h; outline: as §2
L1210 [23] = assay: Antileukemic activity against mouse L1210 cells allografted in BDF1 mouse assessed as increase in life span of host at 5 umol/kg, sc qd for 5 days relative to control; type: functional; settings: 120 h
L1210 [24] = assay: Antileukemic activity against mouse L1210 cells allografted in BDF1 mouse assessed as increase in life span of host at 25 umol/kg, ip qd for 5 days relative to control; type: functional; settings: 120 h; outline: as §1
L1210 [25] = assay: Antileukemic activity against mouse L1210 cells allografted in BDF1 mouse assessed as increase in life span of host at 5 umol/kg, ip qd for 5 days relative to control; type: functional; settings: 120 h; outline: as §1
L1210 [26] = assay: Antileukemic activity against mouse L1210 cells allografted in BDF1 mouse assessed as increase in life span of host at 25 umol/kg, sc qd for 5 days relative to control; type: functional; settings: 120 h
L1210 [27] = assay: Antileukemic activity against mouse L1210 cells allografted in BDF1 mouse assessed as increase in life span of host at 12.5 umol/kg, po qd for 5 days relative to control; type: functional; settings: 120 h
L1210 [28] = assay: Antileukemic activity against mouse L1210 cells allografted in BDF1 mouse assessed as increase in life span of host at 5 umol/kg, po qd for 5 days relative to control; type: functional; settings: 120 h
L1210 [29] = assay: Antileukemic activity against mouse L1210 cells allografted in BDF1 mouse assessed as increase in life span of host at 57.1 umol/kg, ip relative to control; type: functional
Outline: as §1, with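 “A single ip dose” for “Dosing”, “given on” for “ip, five times over”, “day” for “5 days”, “controls, with survivors past 30 days counted as 30 days.” for “controls.”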

L1210 [30] = assay: Antileukemic activity against mouse L1210 cells allografted in BDF1 mouse assessed as increase in life span of host at 4.17 umol/kg, ip relative to control; type: functional
Outline: as §1, with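 “A single ip dose” for “Dosing”, “given on” for “ip, five times over”, “day” for “5 days”, “controls, with survivors past 30 days counted as 30 days.” for “controls.”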

L1210 [31] = assay: Antileukemic activity against mouse L1210 cells allografted in BDF1 mouse assessed as increase in life span of host at 22.8 umol/kg, ip relative to control; type: functional
Outline: as §1, with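 “A single ip dose” for “Dosing”, “given on” for “ip, five times over”, “day” for “5 days”, “controls, with survivors past 30 days counted as 30 days.” for “controls.”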

L1210 [32] = assay: Antileukemic activity against mouse L1210 cells allografted in BDF1 mouse assessed as host survival at 57.1 umol/kg, ip after 30 days; type: functional, organism-based; outline: as §2
L1210 [33] = assay: Antileukemic activity against mouse L1210 cells allografted in BDF1 mouse assessed as host survival at 22.8 umol/kg, ip after 30 days; type: functional, organism-based; outline: as §2
L1210 [34] = assay: Antileukemic activity against mouse L1210 cells allografted in BDF1 mouse assessed as host survival at 4.17 umol/kg, ip after 30 days; type: functional, organism-based; outline: as §2
L1210 [35] = assay: Antileukemic activity against mouse L1210 cells allografted in BDF1 mouse assessed as increase in life span of host at 52.1 umol/kg, ip relative to control; type: functional
Outline: as §1, with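 “A single ip dose” for “Dosing”, “given on” for “ip, five times over”, “day” for “5 days”, “controls, with survivors past 30 days counted as 30 days.” for “controls.”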

L1210 [36] = assay: Antileukemic activity against mouse L1210 cells allografted in BDF1 mouse assessed as host survival at 20.8 umol/kg, ip after 30 days; type: functional, organism-based; outline: as §2
L1210 [37] = assay: Antileukemic activity against mouse L1210 cells allografted in BDF1 mouse assessed as increase in life span of host at 20.8 umol/kg, ip relative to control; type: functional
Outline: as §1, with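 “A single ip dose” for “Dosing”, “given on” for “ip, five times over”, “day” for “5 days”, “controls, with survivors past 30 days counted as 30 days.” for “controls.”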

C=CCC1(O)C(=O)OCc2c1cc1n(c2=O)Cc2cc3ccccc3nc2-1 (racemic)
ILS at 27.8 µmol/kg (L1210 [1]): -1%
ILS at 13.8 µmol/kg (L1210 [2]): 26%
ILS at 5.56 µmol/kg (L1210 [3]): 42%
ILS at 5.56 µmol/kg (L1210 [4]): 4%
ILS at 5.56 µmol/kg (L1210 [5]): 3%
ILS at 5.56 µmol/kg (L1210 [6]): 16%
ILS at 27.8 µmol/kg (L1210 [7]): 51%
ILS at 139 µmol/kg (L1210 [8]): > 60%
ILS at 27.8 µmol/kg (L1210 [9]): 84%
ILS at 5.21 µmol/kg (L1210 [10]): -5%
ILS at 1.11 µmol/kg (L1210 [11]): 14%
ILS at 13.8 µmol/kg (L1210 [12]): -1%
ILS at 1.11 µmol/kg (L1210 [13]): -1%
ILS at 13.8 µmol/kg (L1210 [14]): > 105%
Activity (Mus musculus): Toxic
solubility [15]: Insoluble
ILS at 27.8 µmol/kg (L1210 [16]): -13%
ILS at 69.4 µmol/kg (L1210 [17]): > 155%
ILS at 278 µmol/kg (L1210 [18]): -43%

C=CCC1(O)C(=O)OCc2c1cc1n(c2=O)Cc2cc3ccccc3nc2-1 (stereo unspecified)
ILS at 25 µmol/kg (L1210 [19]): 21%
ILS at 1 µmol/kg (L1210 [20]): -2%
ILS at 1 µmol/kg (L1210 [21]): -2%
ILS at 12.5 µmol/kg (L1210 [22]): 58%
ILS at 5 µmol/kg (L1210 [23]): 9%
ILS at 25 µmol/kg (L1210 [24]): > 118%
ILS at 5 µmol/kg (L1210 [25]): 13%
ILS at 25 µmol/kg (L1210 [26]): 72%
ILS at 12.5 µmol/kg (L1210 [27]): 40%
ILS at 5 µmol/kg (L1210 [28]): 12%

O=C(CC1(O)C(=O)OCc2c1cc1n(c2=O)Cc2cc3ccccc3nc2-1)c1ccccc1 (racemic)
ILS at 57.1 µmol/kg (L1210 [29]): 21%
ILS at 4.17 µmol/kg (L1210 [30]): 26%
ILS at 22.8 µmol/kg (L1210 [31]): 10%
solubility [15]: Insoluble
Activity (L1210 [32]): inactive
Activity (L1210 [33]): inactive
Activity (L1210 [34]): inactive

CCOCc1c(C(O)(CC(=O)OCC)C(=O)OCC)cc2n(c1=O)Cc1cc3ccccc3nc1-2 (stereo unspecified)
ILS at 52.1 µmol/kg (L1210 [35]): > 170%
Activity (L1210 [36]): inactive
Activity (Mus musculus): Toxic
solubility [15]: Insoluble
ILS at 20.8 µmol/kg (L1210 [37]): 55%

— ChEMBL document CHEMBL3272061, “Experiments of synthesis of dl-camptothecin. 4. Synthesis and antileukemic activity of dl-camptothecin analogues” (J Med Chem, 1976)
